Measurements from different studies.
Lines come from different studies, so protocols differ.
MEP1A: Meprin A subunit alpha (MEP1A, Homo sapiens, UniProt Q16819)
PDE5A: cGMP-specific 3',5'-cyclic phosphodiesterase (PDE5A, Homo sapiens, UniProt O76074)
PARP1: Poly [ADP-ribose] polymerase 1 (PARP1, Homo sapiens, UniProt P09874)
KDM1A: Lysine-specific histone demethylase 1A (KDM1A, Homo sapiens, UniProt O60341)
PPO3: PPO3 (Agaricus bisporus, UniProt C7FF04)
ARAF: Serine/threonine-protein kinase A-Raf (ARAF, Homo sapiens, UniProt P10398)
PFF0160c: Dihydroorotate dehydrogenase (quinone), mitochondrial (PFF0160c, Plasmodium falciparum, UniProt Q08210)
PDE4A: 3',5'-cyclic-AMP phosphodiesterase 4A (PDE4A, Homo sapiens, UniProt P27815)

| Structure (SMILES) | target | test | setting | IC50 [µM] |
| --- | --- | --- | --- | --- |
| O=C(CCN(Cc1ccc2c(c1)OCO2)Cc1ccc(Cl)cc1F)NO | MEP1A | enzyme activity, inhibitor | – | 0.186 |
| CN1C(=O)c2c(nn(Cc3ccc(-c4cccc(F)n4)cc3)c2Nc2ccccc2)N2C1=N[C@@H]1CCC[C@@H]12 | PDE5A | enzyme activity, inhibitor | – | > 0.1 |
| O=C(O)CCCC(=O)N1CCN(C(=O)c2cc(Cc3n[nH]c(=O)c4ccccc34)ccc2F)CC1 | PARP1 | enzyme activity, inhibitor | – | 0.0067 |
| COC(=O)[C@@H]1Cc2c([nH]c3ccccc23)[C@H](c2cccnc2)N1 | PDE5A | enzyme activity, inhibitor, FP | – | > 10 |
| O=C(NC1CC2(C1)CN(C(=O)c1cc3ccccc3c(=O)[nH]1)C2)c1c[nH]nn1 | PARP1 | enzyme activity, inhibitor | – | 1.28 |
| CC(C)(C)N1C(=O)[C@@H]2Cc3c([nH]c4ccccc34)[C@@H](c3cccnc3)N2C1=O | PDE5A | enzyme activity, inhibitor, FP | – | 0.18 |
| CCCSc1nc(Sc2nnnn2C)c2nnn(CCc3cccs3)c2n1 | KDM1A | enzyme activity, inhibitor, fluorescence | – | 0.339 |
| Cc1ccc(N=Nc2c(N)nc(N)nc2Cl)cc1 | PPO3 | enzyme activity, inhibitor, absorbance | – | 42 |
| C#CCSc1nc(Sc2nnnn2-c2cccnc2)c2nnn(Cc3ccccc3Cl)c2n1 | KDM1A | enzyme activity, inhibitor, fluorescence | – | 0.127 |
| Cc1ccc(COc2ccc3c(c2)NC(=C(C#N)C(=O)c2ccc(Cl)cc2Cl)NC3=O)cc1 | Cytoplasmic dynein 1 heavy chain 1 (DYNC1H1, Homo sapiens, UniProt Q14204) | ATPase activity, inhibitor | – | 280 |
| Nc1nc(N)c(N=Nc2ccc([N+](=O)[O-])cc2)c(Cl)n1 | PPO3 | enzyme activity, inhibitor, absorbance | – | 37.2 |
| CCCS(=O)(=O)Nc1ccc(F)c(C(=O)c2c[nH]c3ncc(Cl)cc23)c1F | ARAF | enzyme activity, inhibitor | lysate | 0.022 |
| CNCCOc1nc2nc(C)cc(Nc3ccc(S(F)(F)(F)(F)F)cc3)n2n1 | PFF0160c | enzyme activity, inhibitor | – | > 10 |
| CCOCc1nc(O)c(-c2nnc(Cc3ccc(Cl)cn3)o2)c(O)c1-c1c(OC)cccc1OC | Cannabinoid receptor 1 (CNR1, Homo sapiens, UniProt P21554) | ligand displacement, radioligand | – | > 30 |
| COCCc1nc2nc(C)cc(Nc3cccc(Cl)c3)n2n1 | PFF0160c | enzyme activity, inhibitor | – | > 10 |
| O=C(Nc1ccn(Cc2ccc(O)cc2C(F)(F)F)n1)c1c(F)cccc1F | Sodium channel protein type 9 subunit alpha (SCN9A, Homo sapiens, UniProt Q15858) | ion current, inhibitor | – | > 10 |
| COc1ccc([C@@H]2CN(C(=O)[C@@H](O)CO)C[C@@]2(C)[C@@H](C)O)cc1OC1CN(c2ccc(C)cn2)C1 | PDE4A | enzyme activity, inhibitor | – | 9e-05 |
| CC(C)(C)n1nc(-c2cnc3cc(OC4CC4)ccc3c2)c(C(N)=O)c1N | Aurora kinase B (AURKB, Homo sapiens, UniProt Q96GD4) | cell-free assay, inhibitor | – | > 10 |
| Cc1ccc(C(C)C)cc1NC(=O)COC(=O)/C=C/c1ccccc1 | PPO3 | enzyme activity, inhibitor | – | 0.78 |
| CCCCc1ccc(-c2ccc(-c3cc(C(=O)O)c4cccc([N+](=O)[O-])c4n3)o2)cc1 | Eukaryotic initiation factor 4A-I (EIF4A1, Homo sapiens, UniProt P60842) | ATPase activity, inhibitor, absorbance | – | 27.5 |
| CC1Cc2ccccc2N1C(=O)NCCCCN(C)[C@@H]1Cc2cccc3[nH]c(=O)n(c23)C1 (mixture of isomers) | 5-hydroxytryptamine receptor 2A (HTR2A, Homo sapiens, UniProt P28223) | ligand displacement, radioligand | – | 4.12 |

| Structure (SMILES) | target | test | setting | IC50 [µM] |
| --- | --- | --- | --- | --- |
| CN1CCN(c2ccc(Nc3ncc4cc(C#N)c(=O)n(C5CCCC5)c4n3)cc2)CC1 | ARAF | enzyme activity, inhibitor | – | 0.566 |
| CNCCc1nc2nc(C)cc(Nc3ccc(Cl)cc3)n2n1 | PFF0160c | enzyme activity, inhibitor | – | > 10 |
| CCN1C(=O)[C@H]2Cc3c([nH]c4ccccc34)[C@H](c3ccc(OC)c(OC)c3)N2C1=O | PDE5A | enzyme activity, inhibitor, FP | – | 7 |
| N[C@@]1(C(=O)O)CC[C@]12CC[C@H]2C(=O)O | Glutamate racemase (Helicobacter pylori J99, UniProt Q9ZLT0) | enzyme activity, inhibitor | – | 18000 |
| Cc1cc(Nc2ccc(Cl)cc2)n2nc(OCCN)nc2n1 | PFF0160c | enzyme activity, inhibitor | – | > 10 |
| COc1ccc([C@@H]2c3[nH]c4ccccc4c3C[C@H]3C(=O)N(C(C)(C)C)C(=O)N23)cc1OC | PDE5A | enzyme activity, inhibitor, FP | – | 6.21 |
| CC(C)C[C@H]1CC(=O)N2CCC[C@H]2C(=O)N[C@@H](CCCCCC(=O)NO)C(=O)N[C@@H](Cc2c[nH]c3ccccc23)C(=O)N1 | Histone deacetylase 2 (HDAC2, Homo sapiens, UniProt Q92769) | enzyme activity, inhibitor | – | 0.0035 |
| Cc1cc(Nc2ccc(Cl)cc2)n2nc(CCN)nc2n1 | PFF0160c | enzyme activity, inhibitor | – | > 10 |
| Nc1nc(N)c(N=Nc2ccccc2[N+](=O)[O-])c(N)n1 | PPO3 | enzyme activity, inhibitor, absorbance | – | 34.1 |
| Cc1cc(Nc2ccc(C(F)(F)F)cc2)c2ccccc2n1 | PFF0160c | enzyme activity, inhibitor | – | 0.98 |
| O=C1Nc2ccc(I)cc2/C1=C/c1cc(Br)c(O)c(Br)c1 | ARAF | enzyme activity, inhibitor, radiometric | – | 0.0154 |
| Cc1ccc(C(C)C)cc1NC(=O)COC(=O)/C=C/c1ccc(Cl)cc1 | PPO3 | enzyme activity, inhibitor | – | 16.7 |
| Cc1cc(Nc2cccc(Cl)c2)n2nc(CN(C)C)nc2n1 | PFF0160c | enzyme activity, inhibitor | – | > 10 |
| O=C(CCN(Cc1cccnc1)Cc1ccc2c(c1)OCO2)NO | MEP1A | enzyme activity, inhibitor | – | 0.464 |
| COC(=O)[C@H]1Cc2c([nH]c3ccccc23)[C@@H](c2ccc(OC)c(OC)c2)N1C(=O)CCl | PDE5A | enzyme activity, inhibitor, FP | – | > 10 |
| Cc1cc(Nc2cccc(Cl)c2)n2nc(CC(C)C)nc2n1 | PFF0160c | enzyme activity, inhibitor | – | > 10 |
| CN(C)C/C=C/C(=O)Nc1cccc(C(=O)Nc2ccc(Nc3nccc(-c4cccnc4)n3)cc2)c1 | Serine/threonine-protein kinase Nek3 (NEK3, Homo sapiens, UniProt P51956) | enzyme activity, inhibitor, radiometric | – | 0.185 |
| Cc1ccc(C(C)C)cc1NC(=O)COC(=O)c1ccc(O)c(O)c1 | PPO3 | enzyme activity, inhibitor | – | 11 |
| COCCOc1nc2nc(C)cc(Nc3ccc(Cl)cc3)n2n1 | PFF0160c | enzyme activity, inhibitor | – | > 10 |
| O=C1[C@H]2Cc3c([nH]c4ccccc34)[C@@H](c3cccnc3)N2C(=O)N1c1ccc(Cl)cc1 | PDE5A | enzyme activity, inhibitor, FP | – | 4.99 |
| COc1ccc(C2=NN(C3CCCCCC3)C(=O)[C@@H]3CC=CC[C@H]23)cc1-c1ccc(C(N)=O)cc1 (relative stereo) | PDE4A | enzyme activity, inhibitor | – | 0.251 |
